HNF4A DNA FP: change in binding of human HNF4 alpha to DNA. P41235. 360,000 compounds, 0.3% hits. AID 1224865. HNF4a-FITC DNA binding, fluorescence polarization, 1 h. activity change, % at 10 µM; in the data active = activity change above about 30%, passing the limit was not always enough
Rpn11 block: blocks the human proteasome subunit Rpn11; human 26S proteasome, Ub4-pepOG fluorescence polarization; 20S core pre-blocked with epoxomicin; 360,000 compounds, 0.59% hits; AID 588493; O00487; inhibition, % at 20 µM;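 active = inhibition at 20 µM, scaled to each plate's controls, above about 33%, limit read from the data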
Target sequence (O00487 whole entry, looked up): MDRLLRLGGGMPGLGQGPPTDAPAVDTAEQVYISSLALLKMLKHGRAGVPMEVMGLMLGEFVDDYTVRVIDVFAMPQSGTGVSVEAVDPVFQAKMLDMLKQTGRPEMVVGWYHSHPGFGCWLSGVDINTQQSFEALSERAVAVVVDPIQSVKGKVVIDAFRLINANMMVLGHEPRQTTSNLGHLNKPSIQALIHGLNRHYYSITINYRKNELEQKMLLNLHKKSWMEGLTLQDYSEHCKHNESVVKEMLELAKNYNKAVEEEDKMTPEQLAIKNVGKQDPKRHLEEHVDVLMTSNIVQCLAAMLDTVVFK
IDE act: boosts human insulin-degrading enzyme activity in HEK cells. FAbeta-B cleavage, fluorescence polarization; 0% vehicle, 100% cell-free pure enzyme wells. activation, % at 5.96 µM. 340,000 compounds, 0.073% hits;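 active = activation above the mean of all tested compounds plus 3 SD, set per screening campaign, cut at about 17% in these data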
IDE inh: inhibits human insulin-degrading enzyme in HEK cells. FAbetaB cleavage, fluorescence polarization. inhibition, % at 5.59 µM. 320,000 compounds, 0.41% hits. AID 434962;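 active = percent inhibition above the average of all tested compounds plus 3 SD, set per screening campaign, cut at about 16% in these data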;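 also: IDE supplied by intact live HEK cells; FP after avidin binding of uncleaved biotin substrate so inhibition keeps polarization high; 0% = DMSO wells and 100% = 60 µM reference IDE inhibitor Ii1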
CSN deneddyl inh: inhibitors of human CSN-mediated cullin deneddylation. 360,000 compounds, 0.38% hits. inhibition, % at 12.5 µM. Q92905. Purified CSN, SCF-Nedd8-OG deneddylation, fluorescence polarization;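 active = pattern-corrected inhibition above about 35%, with an unprinted fluorescence ratio check between 0.5 and 1.5, limit read from the data, passing the limit was not always enough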;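 also: 0% = enzyme with substrate and 100% = substrate without enzyme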
Target sequence (Q92905 whole entry, looked up, one chain of several): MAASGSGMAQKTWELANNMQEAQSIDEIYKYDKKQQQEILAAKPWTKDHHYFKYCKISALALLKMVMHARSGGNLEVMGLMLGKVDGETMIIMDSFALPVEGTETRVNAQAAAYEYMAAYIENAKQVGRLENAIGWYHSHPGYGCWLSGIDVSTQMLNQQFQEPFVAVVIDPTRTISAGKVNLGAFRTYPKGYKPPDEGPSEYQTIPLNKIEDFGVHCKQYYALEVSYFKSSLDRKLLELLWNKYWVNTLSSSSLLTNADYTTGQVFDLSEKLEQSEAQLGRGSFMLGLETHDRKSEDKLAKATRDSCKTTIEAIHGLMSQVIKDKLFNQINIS
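assay system = purified human Csn5 enzyme expressed in HEK293T cells | amount = 0.24 nM enzyme | buffer or medium = Tris/NaCl/DTT buffer, pH 7.5 | reagent = 10 nM SCFSkp2-Nedd8OG | compound = one concentration, 12.5 µM, 0.25% DMSO | times = 90 min reaction at room temperature | signal = FP | read-out basis = % inhibition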
TPT1 inh: inhibitors of Candida albicans tRNA 2'-phosphotransferase TPT1; 300,000 compounds, 0.81% hits; inhibition, % at 5 µM; AID 1962; recombinant caTPT1, FP RNA substrate dephosphorylation;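 active = inhibition above the mean of all tested compounds plus 3 SD, set per screening campaign, cut at about 24% in these data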;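 also: plate controls were DMSO alone for no effect and ferristatin control at 100 nM for full effect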
IDE inh confirm: confirmation of human insulin-degrading enzyme inhibitors in cells; AID 435028; HEK cells, FAbetaB cleavage, fluorescence polarization; 1,200 compounds, 51% hits; inhibition, % at 5.59 µM; shares compounds with IDE inh;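 active = mean inhibition across triplicate wells above the cutoff set by the earlier primary insulin-degrading enzyme screen, cut at about 16% in these data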;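 also: 0% = DMSO wells and 100% = 60 µM reference IDE inhibitor Ii1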
HEK cytotox: counter-screen for IDE inhibitors: cytotoxicity in HEK cells; inhibition, % at 5.59 µM; shares compounds with IDE inh; 1,200 compounds, 28% hits; HEK293 cytotoxicity, ATP luminescence; in the data active = inhibition above about 22%;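 also: 0% = vehicle wells and 100% = reference cytotoxic drug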
FP fluor counter: counter-screen for IDE inhibitors: fluorescent artifacts; shares compounds with IDE inh; FP counterscreen for fluorescent artifacts, IDE probe project; IC50, µM; 30 tested, under 10 active; AID 588718; call rule not given here
* = called active by the depositor; . = no result shown. An excerpt weighted towards active compounds, which were near 1.7% of everything screened.

SMILES | HNF4A DNA FP | Rpn11 block | IDE act | IDE inh | CSN deneddyl inh | TPT1 inh | IDE inh confirm | HEK cytotox | others
O=C1C=CC(=O)N1CCCCCCN1C(=O)C=CC1=O | . | . | . | 19* | . | -2 | 4 | 124*
CN(C)C=Nc1c(Br)cc(Br)c2nonc12 | 29 | . | -31 | 26* | 65 | 1 | 62* | 7
Cc1ccc(-c2nc3ccccc3[nH]2)cc1NC(=S)NC(=O)c1ccccc1Br | -2 | 5 | -16 | 18* | 1 | -2 | 14 | 31*
S=C(NCCc1ccccc1)N1CCC2CC1c1cc(-c3ccc4c(c3)OCO4)ccc12 (stereo not given) | 1 | 6 | . | . | -3 | . | . | .
Cc1ccc(C(=O)NCCC(=O)N2CCC3(CC2)NCCc2[nH]cnc23)cc1C | 2 | -4 | 4 | 0 | -4 | -1 | . | .
CS(=O)(=O)Nc1cccc(NC(=O)C2Cc3c(-c4cccc(F)c4)ccnc3O2)c1 (stereo not given) | 3 | -1 | . | . | 1 | . | . | .
CC(=O)N(C1=C(Cl)C(=O)c2ccccc2C1=O)C1CCCCC1 | 2 | 2 | -68 | 50* | 2 | 2 | 64* | 124*
COc1ccc(-c2nc(C(=O)Nc3cccc(C(F)(F)F)c3)cs2)cc1 | . | . | . | . | . | . | . | . | FP fluor counter=>55
CC1(Cc2ccccc2C#N)C(=O)Nc2ccc(-c3ccccc3)cc21 (stereo not given) | -4 | 5 | . | . | -1 | . | . | .
N/C(Cc1cccs1)=N\OC(=O)COc1ccc(Cl)cc1Cl | 1 | 0 | -2 | -4 | -7 | -4 | . | .
Cc1cc(N2CCCC2)nc2ccc(NC(=S)NC(C)C)cc12 | 5 | 8 | 4 | 2 | 3 | 0 | . | .
CCCCc1cc(=O)oc2cc(OCC(=O)NCCN3CCOCC3)ccc12 | 6 | 10 | -2 | 3 | 0 | 0 | . | .
CN(C)S(=O)(=O)c1ccc(NC(=O)CSc2ncnc3ccccc23)cc1 | -3 | -2 | -8 | 19* | 2 | -2 | 1 | 11
O=C(COC(=O)/C=C/c1ccc(F)cc1)NCC1CCCO1 (stereo not given) | 2 | -2 | 1 | -2 | -3 | . | . | .
CC(C)c1cc(C(=O)OCC(=O)NC2CCS(=O)(=O)C2)c(O)c(C(C)C)c1 (stereo not given) | -1 | 3 | . | . | -5 | . | . | .
Cc1nc(-c2cccnc2)sc1C(=O)Nc1cccc(C(F)(F)F)c1 | 1 | -2 | -4 | 7 | 1 | -1 | . | . | FP fluor counter=>55
COc1cc(/C=C/C(=O)Nc2cc(C(F)(F)F)ccc2Cl)cc(OC)c1OC | 3 | 1 | -5 | 17* | -2 | -7 | 4 | 16
O=C(N/N=C/c1ccco1)c1cc([N+](=O)[O-])cc([N+](=O)[O-])c1 | 2 | 0 | -3 | 0 | -9 | -1 | . | .
Cc1ccc(N(CC(=O)N/N=C/c2cccc(Br)c2)S(C)(=O)=O)cc1 | -2 | 6 | -16 | 27* | -15 | 1 | 17* | 6
CCOc1cccc(=O)c2c(C)n(CC(=O)c3ccccc3)c(C)c12 | -3 | 19 | 1 | -4 | -1 | 21 | . | .
CCCc1cc(C(=O)N2CCN(c3ccc(C(F)(F)F)cn3)CC2)sc1C | -2 | -2 | -29 | 16* | -2 | 0 | 4 | 16
CCOC(=O)c1sc2nc(CSc3ccccc3Cl)[nH]c(=O)c2c1C | 13 | . | 7 | 11 | 3 | 16 | . | .
O=C(Cc1cnc2ncnn2c1)N1CCc2c([nH]c3ccccc23)C1c1ccccn1 (stereo not given) | -2 | 6 | 1 | 4 | -1 | 0 | . | .
COc1ccc(CCNC(=O)c2ccc(Cl)c(S(=O)(=O)N(C)c3ccccc3)c2)cc1 | -3 | -3 | -8 | 18* | 1 | 5 | 4 | 34*
Nc1c2c(nc3ccn(-c4ccccc4)c(=O)c13)CCCCC2 | 2 | 0 | -8 | 18* | -1 | 0 | 19* | 15
SMILES | HNF4A DNA FP | Rpn11 block | IDE act | IDE inh | CSN deneddyl inh | TPT1 inh | IDE inh confirm | HEK cytotox | others
Cc1ccc2nnc(Cl)n2n1 | 0 | 3 | -2 | 3 | 1 | -4 | . | .
CS(=O)(=O)c1cccc(C(=O)Nc2ccc(-c3nc4ccccc4[nH]3)cc2)c1 | 5 | 8 | -17 | 28* | -2 | -2 | 8 | 36*
Cc1ccc(NS(=O)(=O)c2cc([N+](=O)[O-])ccc2NNC(=S)Nc2cc(C)ccc2C)c(C)c1 | 14 | 30 | -4 | -1 | 7 | 8 | . | .
Cc1ccc(NC(=O)Cn2sc3nc(C)cc(C)c3c2=O)c(Cl)c1 | 2 | 0 | -63 | 54* | 2 | 6 | 11 | 27*
CCCNC(=O)C1(C)CCN(CCS(=O)(=O)c2ccc(C)cc2)C1 (stereo not given) | 1 | 1 | . | . | 0 | . | . | .
Fc1ccc2[nH]c3c(N4CCc5ccccc5C4)ncnc3c2c1 | 0 | 4 | . | 29* | 0 | -4 | 12 | 77*
CC[n+]1c(C)sc2c3ccsc3ccc21 | 1 | 12 | -21 | 42* | 0 | 6 | 10 | 2
O=C(Nc1ccc2ccccc2c1)c1ccc2[nH]c(=O)c(=O)[nH]c2c1 | 1 | -9 | -19 | 20* | 7 | 1 | 13 | 10
Cc1[nH]n(-c2ccccc2)c(=S)c1C=NCCCN=Cc1c(C)[nH]n(-c2ccccc2)c1=S | 0 | 4 | -16 | 32* | -5 | -4 | 4 | 123*
CCN(CC)CCN(C(=O)c1ccc(Br)s1)c1nc2cc3c(cc2s1)OCCO3 | 5 | -10 | 1 | 4 | -1 | -6 | . | .
COc1cc(/C=C2\SC(=N)N(c3ccc4c(c3)OCO4)C2=O)cc(OC)c1O | 20 | 18 | -58 | 81* | 13 | 11 | 72* | 11
Cc1cccc(N2CCN(C(=O)c3cccc(N4C(=O)C5CC=CC(C)C5C4=O)c3)CC2)c1C (stereo not given) | -3 | 3 | -58 | 53* | 4 | 0 | 36* | 19
[O-][n+]1onc2c1CCC(=N/O)/C2=N\Nc1ccccc1 | . | . | . | 3 | . | 4 | . | .
O=C(CSc1nnc(-c2cccc(Cl)c2)n1Cc1ccco1)Nc1ccc2c(c1)OCCO2 | . | . | . | . | . | . | . | . | FP fluor counter=>55
Cc1cc(C)c[n+](C(C)C(=O)c2ccc(-c3ccccc3)cc2)c1 (stereo not given) | 5 | -6 | -25 | 17* | -7 | 3 | 13 | 71*
O=C(Nc1cccc(-c2cc3ccccc3oc2=O)c1)c1ccc(Br)o1 | 1 | 4 | 2 | 5 | 1 | -5 | . | .
CCCCC(CC)CNC(=O)c1[nH]c(C)c(C(C)=O)c1C (stereo not given) | -1 | -1 | 8 | 2 | -1 | 4 | . | .
COc1cccc(COCC(O)Cn2cnc3cc(C)c(C)cc32)c1 (stereo not given) | -4 | -6 | -3 | 2 | -2 | -2 | . | .
